{
  "source": "ChEMBL document CHEMBL4308887",
  "about": "“Synthesis and biological evaluation of clovamide analogues with catechol functionality as potent Parkinson's disease agents in vitro and in vivo” (Bioorg Med Chem Lett, 2019)",
  "key": {"SH-SY5Y [1]": {"system": "SH-SY5Y", "test": "Neuroprotection against H2O2-induced cell death in human SH-SY5Y cells at 100 uM preincubated for 6 hrs followed by H2O2 addition and measured after 24 hrs by MTT assay relative to control", "assay_type": "functional", "summary_of_the_method": "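Human SH-SY5Y neuroblastoma cells pretreated with compound at 100 μM for 6 h, then exposed to 600 μM H₂O₂ for 24 h; viability read by MTT and expressed as protection rate relative to untreated control. DMSO below 0.1% in all groups. Primary single-concentration screen; three independent experiments.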"}, "SH-SY5Y [2]": {"system": "SH-SY5Y", "test": "Neuroprotection against H2O2-induced cell death in human SH-SY5Y cells preincubated for 6 hrs followed by H2O2 addition and measured after 24 hrs by MTT assay", "assay_type": "functional, cell-based", "summary_of_the_method": "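Primary screen at 100 μM, then dose-response. SH-SY5Y cells pretreated, then exposed to 600 μM H₂O₂ (the level chosen from a 100–1000 μM, 24 h viability titration). EC₅₀ is the concentration giving 50% of maximal effect. N-acetyl-L-cysteine served as positive control. DMSO below 0.1%. Mean ± S.E.M. of three experiments.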"}, "SH-SY5Y [3]": {"system": "SH-SY5Y", "test": "Neuroprotection against H2O2-induced cell death in human SH-SY5Y cells assessed as cell viability at 1 uM preincubated for 6 hrs followed by H2O2 addition and measured after 24 hrs by MTT assay relative to control", "assay_type": "functional", "conditions": "read-out: Activity", "summary_of_the_method": "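SH-SY5Y cells pretreated with 1 at 1 or 10 μM, then exposed to 600 μM H₂O₂. Viability by MTT, expressed as % of control. DMSO below 0.1%. Mean ± S.E.M. of three independent experiments.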"}, "SH-SY5Y [4]": {"system": "SH-SY5Y", "test": "Neuroprotection against H2O2-induced toxicity in human SH-SY5Y cells assessed as LDH release at 1 uM preincubated for 6 hrs followed by H2O2 addition and measured after 24 hrs (reference value: 339.93 +/- 3.66 U/L)", "assay_type": "functional"}, "SH-SY5Y [5]": {"system": "SH-SY5Y", "test": "Induction of oxidative stress in non-stimulated human SH-SY5Y cells assessed as reactive oxygen species level at 10 uM after 6 hrs by DHE dye based flow cytometry (reference value: 4.8%)", "assay_type": "cell-based"}, "SH-SY5Y [6]": {"system": "SH-SY5Y", "test": "Protection against H2O2-induced apoptosis in human SH-SY5Y cells assessed as viable cells at 1 uM preincubated for 6 hrs followed by H2O2 addition and measured after 24 hrs by Annexin V-FITC/propidium iodide staining based flow cytometry (reference value: 12.4%)", "assay_type": "functional", "conditions": "read-out: Activity"}, "SH-SY5Y [7]": {"system": "SH-SY5Y", "test": "Protection against H2O2-induced apoptosis in human SH-SY5Y cells assessed as late apoptotic cells at 1 uM preincubated for 6 hrs followed by H2O2 addition and measured after 24 hrs by Annexin V-FITC/propidium iodide staining based flow cytometry (reference value: 77.5%)", "assay_type": "functional"}, "SH-SY5Y [8]": {"system": "SH-SY5Y", "test": "Protection against H2O2-induced apoptosis in human SH-SY5Y cells assessed as late apoptotic cells at 1 uM preincubated for 6 hrs followed by H2O2 addition and measured after 24 hrs by Annexin V-FITC/propidium iodide staining based flow cytometry (reference value: 3.5%)", "assay_type": "functional"}, "[9]": {"test": "Induction of apoptosis in non-stimulated human SH-SY5Y cells assessed as viable cells at 10 uM measured after 6 hrs by Annexin V-FITC/propidium iodide staining based flow cytometry (reference value: 92.5%)", "assay_type": "cell-based", "conditions": "read-out: Activity"}, "SH-SY5Y [10]": {"system": "SH-SY5Y", "test": "Induction of apoptosis in non-stimulated human SH-SY5Y cells assessed as late apoptotic cells at 10 uM measured after 6 hrs by Annexin V-FITC/propidium iodide staining based flow cytometry (reference value: 2.3%)", "assay_type": "cell-based"}, "SH-SY5Y [11]": {"system": "SH-SY5Y", "test": "Induction of apoptosis in non-stimulated human SH-SY5Y cells assessed as effect on cleaved caspase3 expression at 1 to 10 uM measured after 6 hrs by Western blot analysis", "assay_type": "cell-based", "summary_of_the_method": "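Bax, Bcl-2 and cleaved caspase-3 measured by western blot in SH-SY5Y cells given 1 alone, with β-actin as internal standard. Mean ± S.E.M. of three independent experiments.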"}, "Mus musculus [12]": {"system": "Mus musculus", "test": "Anti-parkinson's activity in MPTP-induced C57Bl/6 mouse model of Parkinson's disease assessed as decrease in ratio of Bax/Bcl2 expression in substantia nigra at 10 to 20 mg/kg, ig pretreated for 10 days followed by MPTP challenge measured 10 days post MPTP addition by Western blot analysis", "assay_type": "functional, organism-based", "summary_of_the_method": "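Substantia nigra from MPTP mice. Bax, Bcl-2 and cleaved caspase-3 measured by western blot, with Bcl-2/Bax ratio by densitometry. Mean ± S.D., n = 6 mice/group.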"}, "Mus musculus [13]": {"system": "Mus musculus", "test": "Anti-parkinson's activity in MPTP-induced C57Bl/6 mouse model of Parkinson's disease assessed as decrease in ratio of Bax/Bcl2 expression in striatum at 10 to 20 mg/kg, ig pretreated for 10 days followed by MPTP challenge measured 10 days post MPTP addition by Western blot analysis", "assay_type": "functional, organism-based"}, "[14]": {"test": "Tmax in Sprague-Dawley rat at 25 mg/kg, po by LC-MS/MS analysis", "assay_type": "ADME, organism-based", "conditions": "in vivo", "summary_of_the_method": "(§1)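 Male Sprague–Dawley rats (n = 3) dosed i.v. 5 mg/kg (5% DMSO, 2% F68, 93% saline) or p.o. 25 mg/kg (0.5% methylcellulose, 1% Tween 80). Orbital blood at 0.083–24 h (12 points). Plasma concentration–time profiles gave Cl, Vdss, AUC, T1/2, Tmax, Cmax, MRT and absolute F.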"}, "[15]": {"test": "Cmax in Sprague-Dawley rat at 25 mg/kg, po by LC-MS/MS analysis", "assay_type": "ADME, organism-based", "parameters": "dose 25 mg/kg, route oral", "conditions": "in vivo", "summary_of_the_method": "(§2)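 Male Sprague–Dawley rats dosed with 1 at 5 mg/kg i.v. (vehicle 5% DMSO, 2% F68, 93% saline) or 25 mg/kg p.o. (0.5% methylcellulose with 1% Tween 80). Orbital blood sampled at 0.083–24 h, 12 time points. Plasma PK parameters derived. Mean ± SD, n = 3.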"}, "[16]": {"test": "MRT in Sprague-Dawley rat at 25 mg/kg, po by LC-MS/MS analysis", "assay_type": "ADME, organism-based", "conditions": "in vivo", "summary_of_the_method": "as §2"}, "[17]": {"test": "Oral bioavailability in Sprague-Dawley rat at 25 mg/kg by LC-MS/MS analysis", "assay_type": "ADME, organism-based", "conditions": "in vivo", "summary_of_the_method": "as §1"}, "[18]": {"test": "AUC (0 to infinity) in Sprague-Dawley rat at 5 mg/kg, iv by LC-MS/MS analysis", "assay_type": "ADME, organism-based", "parameters": "dose 5 mg/kg, route intravenous, time infinity", "conditions": "in vivo", "summary_of_the_method": "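Single intravenous 5 mg/kg dose in 5% DMSO + 2% F68 + 93% saline to male Sprague–Dawley rats (n = 3). Orbital blood samples (100-200 μL) were taken at 12 points over 24 h (0.083 to 24 h). AUC0-∞ was derived from the plasma concentration–time curve and given as mean ± SD.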"}, "[19]": {"test": "Half life in Sprague-Dawley rat at 5 mg/kg, iv by LC-MS/MS analysis", "assay_type": "ADME, organism-based", "conditions": "in vivo", "summary_of_the_method": "as §2"}, "[20]": {"test": "Activation of PI3K/Akt/mTOR signaling in human SH-SY5Y cells assessed as up regulation of HO-1 expression after 24 hrs by Western blot analysis", "assay_type": "cell-based", "summary_of_the_method": "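HO-1 western blot in SH-SY5Y cells incubated 24 h with 1 at 0.1, 1 or 10 μM, without H₂O₂. Band densitometry expressed as % of control. Mean ± S.E.M. from three independent experiments.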"}, "SH-SY5Y [21]": {"system": "SH-SY5Y", "test": "Neuroprotection against H2O2-induced cell death in human SH-SY5Y cells at 10 uM preincubated for 6 hrs followed by H2O2 addition and measured after 24 hrs in presence of HO-1 inhibitor ZnPPIX by MTT assay", "assay_type": "functional, cell-based", "summary_of_the_method": "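Cells pretreated with ZnPPIX (10 μM) for 1 h and with 1 (10 μM) for 6 h, then exposed to 600 μM H₂O₂ for 24 h. Viability by MTT. Mean ± S.E.M., three independent experiments.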"}},
  "note": "Activity calls are given as the source filed them. The calls are words filed in the database; no cut-off is given here.",
  "data": [
    {"smiles": "COC(=O)[C@H](Cc1ccccc1)NC(=O)/C=C/c1ccc(O)c(O)c1", "note": "[N-CAFFEOYL-PHENYLALANINE METHYL ESTER]", "values": [
      {"measurement": "Activity", "setting": "SH-SY5Y [1]", "value": ">50", "unit": "%"},
      {"measurement": "EC50", "setting": "SH-SY5Y [2]", "value": 4.26, "unit": "µM"},
      {"measurement": "viability at 1 µM", "setting": "SH-SY5Y [3]", "value": 68.3, "unit": "%"},
      {"measurement": "Activity", "setting": "SH-SY5Y [4]", "value": 269.12, "unit": "U/L"},
      {"measurement": "Activity", "setting": "SH-SY5Y [5]", "value": 7.3, "unit": "%"},
      {"measurement": "viability at 1 µM", "setting": "SH-SY5Y [6]", "value": 72, "unit": "%"},
      {"measurement": "Activity", "setting": "SH-SY5Y [7]", "value": 17.8, "unit": "%"},
      {"measurement": "Activity", "setting": "SH-SY5Y [8]", "value": 3.9, "unit": "%"},
      {"measurement": "viability at 6 h, 10 µM", "setting": "[9]", "value": 94.8, "unit": "%"},
      {"measurement": "Activity", "setting": "SH-SY5Y [10]", "value": 2.7, "unit": "%"},
      {"measurement": "Activity", "setting": "SH-SY5Y [11]", "value": "Non-Toxic"},
      {"measurement": "Activity", "setting": "Mus musculus [12]", "value": "Active"},
      {"measurement": "Activity", "setting": "Mus musculus [13]", "value": "Active"},
      {"measurement": "Tmax", "setting": "[14]", "value": 2, "unit": "h"},
      {"measurement": "Cmax", "setting": "[15]", "value": 808, "unit": "ng/mL"},
      {"measurement": "MRT", "setting": "[16]", "value": 3.06, "unit": "h"},
      {"measurement": "bioavailability", "setting": "[17]", "value": 15.2, "unit": "%"},
      {"measurement": "AUC(0-inf)", "setting": "[18]", "value": 3270, "unit": "ng·h/mL"},
      {"measurement": "half-life", "setting": "[19]", "value": 0.85, "unit": "h"},
      {"measurement": "Activity", "setting": "[20]", "value": "Dose-dependent effect"},
      {"measurement": "Activity", "setting": "SH-SY5Y [21]", "value": "inactive"}
    ]}
  ]
}
